What follows are molecules tested on MCF7 (assay: Antiproliferative activity against human MCF7 cells after 48 hrs by MTT assay). Details: MCF7, 48 h; call rule not given here.
Type: functional, cell-based
Outline: (§1)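 Cells grown in DMEM with 10% FCS and antibiotics at 37 °C, 5% CO2. Only viable cells from passages 3–10 were used. Seeded at 5000 cells/well and left overnight, then exposed 48 h to five concentrations from 10–8 to 10–4 M. MTT was added, formazan dissolved in acidified 2-propanol and read at 540/690 nm. Two independent experiments, each in quadruplicate. IC50 by median effect analysis.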

Structure (SMILES) | IC50
C[C@]12CCc3ncccc3C1=CC[C@@H]1[C@@H]2CC[C@@]2(C)[C@H]1CC[C@@]2(O)Cc1ccccn1 | > 100 µM
COc1cccc2c1C(=O)c1c(O)c3c(c(O)c1C2=O)C[C@@](O)(C(=O)CO)C[C@@H]3O[C@H]1C[C@H](N)[C@H](O)[C@H](C)O1 [DOXORUBICIN] | 0.75 µM
C[C@]12CC[C@H]3[C@@H](CC[C@H]4c5cccnc5CC[C@@]43C)[C@@H]1CC(=O)OC2 | > 100 µM
C[C@]12CCC(=O)C(O)=C1CC[C@@H]1[C@@H]2CC[C@]2(C)C(=O)CC[C@@H]12 [FORMESTANE] | > 100 µM
C[C@]12CCc3ncccc3C1=CC[C@@H]1[C@@H]2CC[C@]2(C)/C(=C/c3ccccn3)CC[C@@H]12 | 37.4 µM

The molecules below were run on MDA-MB-231 (assay: Antiproliferative activity against human MDA-MB-231 cells after 48 hrs by MTT assay). Details: MDA-MB-231, 48 h.
Type: functional, cell-based
Outline: as §1

Structure (SMILES) | IC50
C[C@]12CCc3ncccc3C1=CC[C@@H]1[C@@H]2CC[C@@]2(C)[C@H]1CC[C@@]2(O)Cc1ccccn1 | 44.5 µM
C[C@]12CC[C@H]3[C@@H](CC[C@H]4c5cccnc5CC[C@@]43C)[C@@H]1CC(=O)OC2 | 9.13 µM
C[C@]12CCc3ncccc3C1=CC[C@@H]1[C@@H]2CC[C@]2(C)/C(=C/c3ccccn3)CC[C@@H]12 | 87.4 µM

These molecules were tested on PC-3 (assay: Antiproliferative activity against human PC3 cells after 48 hrs by MTT assay). Details: PC-3, 48 h.
Type: functional, cell-based
Outline: as §1

Structure (SMILES) | IC50
C[C@]12CCc3ncccc3C1=CC[C@@H]1[C@@H]2CC[C@@]2(C)[C@H]1CC[C@@]2(O)Cc1ccccn1 | 7.93 µM
C[C@]12CC[C@H]3[C@@H](CC[C@H]4c5cccnc5CC[C@@]43C)[C@@H]1CC(=O)OC2 | > 100 µM
C[C@]12CCc3ncccc3C1=CC[C@@H]1[C@@H]2CC[C@]2(C)/C(=C/c3ccccn3)CC[C@@H]12 | 11.5 µM

What follows are molecules tested on HeLa (assay: Antiproliferative activity against human HeLa cells after 48 hrs by MTT assay). Details: not given.
Type: functional, cell-based
Outline: as §1

Structure (SMILES) | IC50
C[C@]12CCc3ncccc3C1=CC[C@@H]1[C@@H]2CC[C@@]2(C)[C@H]1CC[C@@]2(O)Cc1ccccn1 | > 100 µM
C[C@]12CC[C@H]3[C@@H](CC[C@H]4c5cccnc5CC[C@@]43C)[C@@H]1CC(=O)OC2 | 11.8 µM
C[C@]12CCc3ncccc3C1=CC[C@@H]1[C@@H]2CC[C@]2(C)/C(=C/c3ccccn3)CC[C@@H]12 | > 100 µM

Each molecule was assayed on HT-29 (assay: Antiproliferative activity against human HT-29 cells after 48 hrs by MTT assay). Details: HT-29, 48 h.
Type: functional, cell-based
Outline: as §1

Structure (SMILES) | IC50
C[C@]12CCc3ncccc3C1=CC[C@@H]1[C@@H]2CC[C@@]2(C)[C@H]1CC[C@@]2(O)Cc1ccccn1 | 46.1 µM
COc1cccc2c1C(=O)c1c(O)c3c(c(O)c1C2=O)C[C@@](O)(C(=O)CO)C[C@@H]3O[C@H]1C[C@H](N)[C@H](O)[C@H](C)O1 [DOXORUBICIN] | 0.32 µM
C[C@]12CC[C@H]3[C@@H](CC[C@H]4c5cccnc5CC[C@@]43C)[C@@H]1CC(=O)OC2 | > 100 µM
C[C@]12CCC(=O)C(O)=C1CC[C@@H]1[C@@H]2CC[C@]2(C)C(=O)CC[C@@H]12 [FORMESTANE] | > 100 µM
C[C@]12CCc3ncccc3C1=CC[C@@H]1[C@@H]2CC[C@]2(C)/C(=C/c3ccccn3)CC[C@@H]12 | > 100 µM

These molecules were tested on A549 (assay: Antiproliferative activity against human A549 cells after 48 hrs by MTT assay). Details: A549, 48 h.
Type: functional, cell-based
Outline: as §1

Structure (SMILES) | IC50
C[C@]12CCc3ncccc3C1=CC[C@@H]1[C@@H]2CC[C@@]2(C)[C@H]1CC[C@@]2(O)Cc1ccccn1 | > 100 µM
COc1cccc2c1C(=O)c1c(O)c3c(c(O)c1C2=O)C[C@@](O)(C(=O)CO)C[C@@H]3O[C@H]1C[C@H](N)[C@H](O)[C@H](C)O1 [DOXORUBICIN] | 7.86 µM
C[C@]12CC[C@H]3[C@@H](CC[C@H]4c5cccnc5CC[C@@]43C)[C@@H]1CC(=O)OC2 | > 100 µM
C[C@]12CCC(=O)C(O)=C1CC[C@@H]1[C@@H]2CC[C@]2(C)C(=O)CC[C@@H]12 [FORMESTANE] | > 100 µM
C[C@]12CCc3ncccc3C1=CC[C@@H]1[C@@H]2CC[C@]2(C)/C(=C/c3ccccn3)CC[C@@H]12 | 11.9 µM

The molecules below were run on MRC5 (assay: Antiproliferative activity against human MRC5 cells after 48 hrs by MTT assay). Details: MRC5, 48 h.
Type: cell-based
Outline: as §1

Structure (SMILES) | IC50
C[C@]12CCc3ncccc3C1=CC[C@@H]1[C@@H]2CC[C@@]2(C)[C@H]1CC[C@@]2(O)Cc1ccccn1 | > 100 µM
C[C@]12CC[C@H]3[C@@H](CC[C@H]4c5cccnc5CC[C@@]43C)[C@@H]1CC(=O)OC2 | > 100 µM
C[C@]12CCC(=O)C(O)=C1CC[C@@H]1[C@@H]2CC[C@]2(C)C(=O)CC[C@@H]12 [FORMESTANE] | > 100 µM
C[C@]12CCc3ncccc3C1=CC[C@@H]1[C@@H]2CC[C@]2(C)/C(=C/c3ccccn3)CC[C@@H]12 | > 100 µM

Each molecule was assayed against T1, Aldo-keto reductase family 1 member C3 (Homo sapiens) (UniProt P42330) (assay: Inhibition of AKR1C3 (unknown origin) at 6.25 uM using 9,10-phenanthrenequinone as substrate in presence of NADPH by spectrophotometric method relative to control). Details: not given.
T1 sequence (whole entry): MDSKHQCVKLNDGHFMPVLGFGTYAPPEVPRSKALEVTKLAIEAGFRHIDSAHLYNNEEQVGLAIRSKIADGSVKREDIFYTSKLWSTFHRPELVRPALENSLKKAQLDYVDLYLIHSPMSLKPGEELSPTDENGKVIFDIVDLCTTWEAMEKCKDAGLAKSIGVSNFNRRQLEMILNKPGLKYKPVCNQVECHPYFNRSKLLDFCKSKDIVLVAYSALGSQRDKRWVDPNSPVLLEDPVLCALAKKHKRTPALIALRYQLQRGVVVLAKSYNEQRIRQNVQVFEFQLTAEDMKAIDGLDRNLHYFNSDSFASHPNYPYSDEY
Outline: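 N-terminal His-tagged human AKR1C3 was expressed in E. coli BL21(DE3) and purified on nickel. Enzyme at 40 μg/mL with 200 μM NADPH and compound at 6.25 μM, in 50 mM sodium phosphate pH 6.5, preincubated 15 min at 37 °C. Reaction started with 0.39 μM phenanthrenequinone and A340 followed at 30 °C. Percent inhibition taken from slopes over the first 10 min against PQ-only control, in triplicate.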

Structure (SMILES) | inhibition
C[C@]12CC[C@H]3[C@@H](CC[C@H]4c5cccnc5CC[C@@]43C)[C@@H]1CC(=O)OC2 | 64.3%

Each molecule was assayed against T2, Aldo-keto reductase family 1 member C3 (Homo sapiens, UniProt P42330) (assay: Inhibition of AKR1C3 (unknown origin) using 9,10-phenanthrenequinone as substrate in presence of NADPH by spectrophotometric method). Details: not given.
T2 sequence (P42330 whole entry): T1 sequence (whole entry)
Outline: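 Recombinant His-tagged human AKR1C3 (40 μg/mL) with 200 μM NADPH in pH 6.5 phosphate buffer, preincubated 15 min at 37 °C with 1.5–500 μM inhibitor in 2% DMSO. Phenanthrenequinone held at 0.39 μM and NADPH loss followed at 340 nm.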

Structure (SMILES) | IC50
C[C@]12CC[C@H]3[C@@H](CC[C@H]4c5cccnc5CC[C@@]43C)[C@@H]1CC(=O)OC2 | 15 µM

Each molecule was assayed against T3, Estrogen receptor (Homo sapiens, UniProt P03372) (assay: Binding affinity to YFP-fused ERalpha LBD (unknown origin) by cell based fluorimetric assay). Details: not given.
T3 sequence (P03372 whole entry): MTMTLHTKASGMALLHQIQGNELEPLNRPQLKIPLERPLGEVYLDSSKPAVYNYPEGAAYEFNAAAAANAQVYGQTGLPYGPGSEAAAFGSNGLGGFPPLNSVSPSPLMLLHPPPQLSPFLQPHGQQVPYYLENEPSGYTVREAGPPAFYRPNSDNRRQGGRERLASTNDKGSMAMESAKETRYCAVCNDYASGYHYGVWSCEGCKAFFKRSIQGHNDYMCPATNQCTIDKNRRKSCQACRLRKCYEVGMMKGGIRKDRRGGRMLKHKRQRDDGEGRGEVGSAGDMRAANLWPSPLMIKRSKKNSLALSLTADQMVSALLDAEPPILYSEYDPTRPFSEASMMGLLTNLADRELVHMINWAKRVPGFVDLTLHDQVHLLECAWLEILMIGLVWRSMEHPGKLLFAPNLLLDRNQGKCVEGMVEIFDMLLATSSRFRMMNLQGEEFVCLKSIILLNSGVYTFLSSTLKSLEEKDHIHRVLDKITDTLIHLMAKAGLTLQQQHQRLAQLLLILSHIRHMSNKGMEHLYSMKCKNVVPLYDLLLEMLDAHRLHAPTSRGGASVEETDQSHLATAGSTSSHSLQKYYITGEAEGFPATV
Outline: (§2)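 S. cerevisiae FY250 transformed with ERα, ERβ or AR LBD–EYFP constructs and grown at 28 °C in selection medium with 2% raffinose to OD600 0.4–0.6. Galactose (2% final) induced expression, with ligand added at 10 μM final and 1% DMSO as background. Cells incubated 14 h at 25 °C in the dark, then read at ex 485/em 538 nm and normalized to OD600. Result given as fold fluorescence over DMSO, mean of three probes.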

Structure (SMILES) | Activity
C[C@]12CCc3ncccc3C1=CC[C@@H]1[C@@H]2CC[C@@]2(C)[C@H]1CC[C@@]2(O)Cc1ccccn1 | Not Active
C[C@]12CC[C@H]3[C@@H](CC[C@H]4c5cccnc5CC[C@@]43C)[C@@H]1CC(=O)OC2 | Not Active
C[C@]12CCc3ncccc3C1=CC[C@@H]1[C@@H]2CC[C@]2(C)/C(=C/c3ccccn3)CC[C@@H]12 | Not Active

These molecules were tested against Estrogen receptor beta (Homo sapiens, UniProt Q92731) (assay: Binding affinity to YFP-fused ERbeta LBD (unknown origin) by cell based fluorimetric assay). Details: not given.
Sequence of Estrogen receptor beta (Q92731 whole entry, the tested form may be a part): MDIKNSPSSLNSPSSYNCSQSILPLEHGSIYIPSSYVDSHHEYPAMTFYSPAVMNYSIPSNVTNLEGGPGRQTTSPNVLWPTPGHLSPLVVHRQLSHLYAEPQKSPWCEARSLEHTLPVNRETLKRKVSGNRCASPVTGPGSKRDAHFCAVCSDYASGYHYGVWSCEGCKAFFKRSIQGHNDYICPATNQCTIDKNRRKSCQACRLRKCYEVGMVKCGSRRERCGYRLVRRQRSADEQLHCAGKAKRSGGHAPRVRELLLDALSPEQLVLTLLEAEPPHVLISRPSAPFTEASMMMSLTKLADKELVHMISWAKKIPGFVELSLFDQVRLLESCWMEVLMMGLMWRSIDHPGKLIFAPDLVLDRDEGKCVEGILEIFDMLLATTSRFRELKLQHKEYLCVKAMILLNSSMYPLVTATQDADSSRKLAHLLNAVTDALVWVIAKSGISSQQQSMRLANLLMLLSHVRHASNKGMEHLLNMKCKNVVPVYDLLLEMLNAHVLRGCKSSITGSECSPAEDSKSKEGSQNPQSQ
Outline: as §2

Structure (SMILES) | Activity
C[C@]12CCc3ncccc3C1=CC[C@@H]1[C@@H]2CC[C@@]2(C)[C@H]1CC[C@@]2(O)Cc1ccccn1 | Not Active
C[C@]12CC[C@H]3[C@@H](CC[C@H]4c5cccnc5CC[C@@]43C)[C@@H]1CC(=O)OC2 | Not Active
C[C@]12CCc3ncccc3C1=CC[C@@H]1[C@@H]2CC[C@]2(C)/C(=C/c3ccccn3)CC[C@@H]12 | Not Active

The molecules below were run against T4, Androgen receptor (Homo sapiens, UniProt P10275) (assay: Binding affinity to YFP-fused AR (unknown origin) by cell based fluorimetric assay). Details: not given.
T4 sequence (P10275 whole entry): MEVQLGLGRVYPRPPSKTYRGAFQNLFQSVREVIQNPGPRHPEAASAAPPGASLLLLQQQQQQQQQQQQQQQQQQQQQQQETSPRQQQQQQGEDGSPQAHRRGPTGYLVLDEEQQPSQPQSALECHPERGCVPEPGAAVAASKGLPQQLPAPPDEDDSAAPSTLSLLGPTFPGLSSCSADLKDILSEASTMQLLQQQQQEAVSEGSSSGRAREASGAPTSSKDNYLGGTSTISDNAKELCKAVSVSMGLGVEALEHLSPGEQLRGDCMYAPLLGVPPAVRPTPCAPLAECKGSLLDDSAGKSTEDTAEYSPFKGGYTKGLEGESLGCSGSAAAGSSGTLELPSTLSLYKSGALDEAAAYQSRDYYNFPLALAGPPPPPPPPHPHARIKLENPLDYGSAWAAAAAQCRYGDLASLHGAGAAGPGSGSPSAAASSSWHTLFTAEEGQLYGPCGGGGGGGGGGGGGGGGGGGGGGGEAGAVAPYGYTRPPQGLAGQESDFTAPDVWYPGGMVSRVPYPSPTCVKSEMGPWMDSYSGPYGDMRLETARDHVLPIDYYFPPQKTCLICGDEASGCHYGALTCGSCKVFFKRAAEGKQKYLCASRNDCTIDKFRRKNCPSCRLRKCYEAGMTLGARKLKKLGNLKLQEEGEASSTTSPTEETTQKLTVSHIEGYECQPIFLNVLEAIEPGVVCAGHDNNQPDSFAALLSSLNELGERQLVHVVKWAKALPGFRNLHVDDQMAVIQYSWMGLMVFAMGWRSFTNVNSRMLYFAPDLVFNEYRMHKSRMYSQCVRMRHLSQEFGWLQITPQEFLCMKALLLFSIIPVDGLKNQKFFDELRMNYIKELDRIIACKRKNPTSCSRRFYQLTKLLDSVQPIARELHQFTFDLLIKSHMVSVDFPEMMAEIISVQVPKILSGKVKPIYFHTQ
Outline: as §2

Structure (SMILES) | Activity
C[C@]12CCc3ncccc3C1=CC[C@@H]1[C@@H]2CC[C@@]2(C)[C@H]1CC[C@@]2(O)Cc1ccccn1 | Not Active
C[C@]12CC[C@H]3[C@@H](CC[C@H]4c5cccnc5CC[C@@]43C)[C@@H]1CC(=O)OC2 | Not Active
C[C@]12CCc3ncccc3C1=CC[C@@H]1[C@@H]2CC[C@]2(C)/C(=C/c3ccccn3)CC[C@@H]12 | Not Active

— ChEMBL document CHEMBL4257507, “Evaluation of A-ring fused pyridine d-modified androstane derivatives for antiproliferative and aldo-keto reductase 1C3 inhibitory activity” (Medchemcomm, 2018)
